Measurements as given in ChEMBL document CHEMBL1152300, “Ligand specificity of constitutive androstane receptor as probed by induced-fit docking and mutagenesis” (J Med Chem, 2008).
One block for each compound: values may come before it.

How the values were obtained:
Assay type in all cases: cell-based
[1] = molecular target: T1, Nuclear receptor subfamily 1 group I member 3 (Mus musculus, UniProt O35627, H213A); experiment: Enhancement of nuclear co-repressor receptor binding to mouse CAR H213A mutant […] at 10 uM by yeast two-hybrid assay
Procedure, shortened: (§1)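 Yeast two-hybrid: yeast expressing wild-type or mutant mouse CAR LBD plus SRC-1 or NCoR, selected on SD medium lacking Leu and Trp. Pooled colonies treated with DMSO or test chemical for 3.5 h. β-Galactosidase normalized to cell density. SRC-1 reference: wild-type + DMSO = 100. NCoR reference: 10 µM androstenol = 100. Mean ± SD, two independent determinations, each in triplicate.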

[2] = molecular target: T2, mouse CAR (NR1I3), wild type (Mus musculus, UniProt O35627); experiment: Decrease in wild type mouse CAR activation expressed in HEK293 cells at 10 uM by mammalian one-hybrid transactivation assay; conditions: HEK293 cells expressing wild type mouse CAR, read-out: Activity
T2 sequence (O35627 whole entry): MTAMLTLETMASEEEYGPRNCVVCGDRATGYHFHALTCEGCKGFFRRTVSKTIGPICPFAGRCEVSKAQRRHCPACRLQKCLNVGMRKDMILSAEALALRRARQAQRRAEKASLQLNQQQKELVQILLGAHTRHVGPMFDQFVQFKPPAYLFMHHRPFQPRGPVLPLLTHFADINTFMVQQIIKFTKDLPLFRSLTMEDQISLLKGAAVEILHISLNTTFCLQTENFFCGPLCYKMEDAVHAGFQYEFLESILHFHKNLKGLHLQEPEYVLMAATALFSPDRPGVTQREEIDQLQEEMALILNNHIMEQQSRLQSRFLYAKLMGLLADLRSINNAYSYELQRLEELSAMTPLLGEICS
Procedure, shortened: (§2)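 GAL4 DBD fused to mouse CAR LBD (residues 118-358), wild type or point mutant, cotransfected with UASx4-tk-luc reporter and pCMVβ into HEK293 cells. Cells cultured with DMSO (0.1% v/v) or compound (final 1, 2 or 10 µM). Lysed 24 h post-transfection. Luciferase normalized to β-galactosidase, expressed relative to empty GAL4 vector (=1.0). Mean ± SD, three independent experiments.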

[3] = molecular target: Nuclear receptor subfamily 1 group I member 3 (Mus musculus, UniProt O35627, T350A); experiment: Decrease in nuclear co-repressor receptor binding to mouse CAR T350A mutant […] at 2 uM by yeast two-hybrid assay; conditions: read-out: Activity; procedure, shortened: as §1
[4] = molecular target: T3, Nuclear receptor subfamily 1 group I member 3 (Mus musculus, UniProt O35627, T350M); experiment: Activation of mouse CAR T350M mutant expressed in HEK293 cells at 2 uM by mammalian one-hybrid assay; conditions: hek293, 2 µM
Procedure, shortened: (§3)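 GAL4-DBD fused to mouse CAR LBD (residues 118-358), wild-type or point mutant, cotransfected with UASx4-tk-luc reporter and pCMVβ into HEK293 cells. Cells were exposed to final 1 µM, 2 µM or 10 µM test chemical, or 0.1% v/v DMSO, for 24 h after transfection. Luciferase was normalized to β-galactosidase and set against empty GAL4 vector (=1.0). Mean ± standard deviation, three independent experiments.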

[5] = molecular target: T4, Nuclear receptor subfamily 1 group I member 3 (Mus musculus, UniProt O35627, F171A); experiment: Activation of mouse CAR F171A mutant expressed in HEK293 cells at 2 uM by mammalian one-hybrid assay; conditions: hek293, 2 µM; procedure, shortened: as §3
[6] = molecular target: T4, Nuclear receptor subfamily 1 group I member 3; experiment: Effect on steroid receptor co-activator 1 binding to mouse CAR F171A mutant […] at 2 uM by yeast two-hybrid assay; conditions: read-out: Activity; procedure, shortened: as §1
[7] = molecular target: T5, Nuclear receptor subfamily 1 group I member 3 (Mus musculus, UniProt O35627, I252L); experiment: Enhancement of steroid receptor coactivator 1 binding to mouse CAR I252L mutant […] at 2 uM by yeast two-hybrid assay; procedure, shortened: as §1
[8] = molecular target: T5, Nuclear receptor subfamily 1 group I member 3; experiment: Activation of mouse CAR I252L mutant expressed in HEK293 cells at 2 uM by mammalian one-hybrid assay; conditions: hek293, 2 µM; procedure, shortened: as §3
[9] = molecular target: T5, Nuclear receptor subfamily 1 group I member 3; experiment: Activation of mouse CAR I252L mutant expressed in HEK293 cells at 1 uM by mammalian one-hybrid assay; conditions: hek293, 1 µM; procedure, shortened: as §2
[10] = molecular target: Nuclear receptor subfamily 1 group I member 3 (Mus musculus, UniProt O35627, Y336A); experiment: Decrease in steroid receptor coactivator 1 binding to mouse CAR Y336A mutant […] at 1 uM by yeast two-hybrid assay; conditions: read-out: Activity
Procedure, shortened: (§4)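 Yeast expressing wild-type or mutant mouse CAR LBD plus SRC-1, selected on SD plates lacking leucine and tryptophan. Pooled colonies treated with DMSO or compound for 3.5 h. β-Galactosidase activity normalized to cell density. Reference is wild-type CAR + SRC-1 with DMSO (=100). Mean ± SD of two independent determinations, each in triplicate.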

[11] = molecular target: Nuclear receptor subfamily 1 group I member 3 (Mus musculus, UniProt O35627, L212A); experiment: Effect on steroid receptor co-activator 1 binding to mouse CAR L212A mutant […] at 1 uM by yeast two-hybrid assay; conditions: read-out: Activity; procedure, shortened: as §4
[12] = molecular target: T5, Nuclear receptor subfamily 1 group I member 3; experiment: Effect on nuclear co-repressor receptor binding to mouse CAR I252L mutant […] at 1 uM by yeast two-hybrid assay; conditions: read-out: Activity
Procedure, shortened: as §4, with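 “NCoR,” for “SRC-1,”, “10 µM androstenol” for “wild-type CAR + SRC-1 with DMSO”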

[13] = molecular target: T1, Nuclear receptor subfamily 1 group I member 3; experiment: Activation of mouse CAR H213A mutant expressed in HEK293 cells at 1 uM by mammalian one-hybrid assay; conditions: hek293, 1 µM; procedure, shortened: as §2
[14] = molecular target: T4, Nuclear receptor subfamily 1 group I member 3; experiment: Effect on nuclear co-repressor receptor binding to mouse CAR F171A mutant […] at 1 uM by yeast two-hybrid assay
Procedure, shortened: as §4, with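 “NCoR,” for “SRC-1,”, “10 µM androstenol” for “wild-type CAR + SRC-1 with DMSO”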

[15] = molecular target: Nuclear receptor subfamily 1 group I member 3 (Mus musculus, UniProt O35627, N175A); experiment: Decrease in steroid receptor co-activator 1 binding to mouse CAR N175A mutant […] at 1 uM by yeast two-hybrid assay; conditions: read-out: Activity; procedure, shortened: as §4
[16] = molecular target: T3, Nuclear receptor subfamily 1 group I member 3; experiment: Effect on nuclear co-repressor receptor binding to mouse CAR T350M mutant […] at 1 uM by yeast two-hybrid assay; conditions: read-out: Activity
Procedure, shortened: as §4, with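 “NCoR,” for “SRC-1,”, “10 µM androstenol” for “wild-type CAR + SRC-1 with DMSO”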

[17] = molecular target: T5, Nuclear receptor subfamily 1 group I member 3; experiment: Enhancement of steroid receptor coactivator 1 binding to mouse CAR I252L mutant […] at 1 uM by yeast two-hybrid assay
Procedure, shortened: (§5)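 Yeast two-hybrid assay. Yeast co-expressing wild-type or mutant mouse CAR LBD and the SRC-1 partner were selected on SD plates lacking leucine and tryptophan. Random colonies were pooled and amplified, then treated with DMSO or test chemical for 3.5 h. β-galactosidase activity was normalized to cell density and set relative to wild-type mCAR + SRC-1 with DMSO (=100). Mean ± standard deviation of two determinations, each in triplicate.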

[18] = molecular target: Nuclear receptor subfamily 1 group I member 3 (Mus musculus, UniProt O35627, S251L); experiment: Effect on steroid receptor co-activator 1 binding to mouse CAR S251L mutant […] at 1 uM by yeast two-hybrid assay; conditions: read-out: Activity; procedure, shortened: as §5
Nuclear receptor subfamily 1 group I member 3 (Mus musculus, UniProt O35627, S251L), sequence (O35627 whole entry S251L): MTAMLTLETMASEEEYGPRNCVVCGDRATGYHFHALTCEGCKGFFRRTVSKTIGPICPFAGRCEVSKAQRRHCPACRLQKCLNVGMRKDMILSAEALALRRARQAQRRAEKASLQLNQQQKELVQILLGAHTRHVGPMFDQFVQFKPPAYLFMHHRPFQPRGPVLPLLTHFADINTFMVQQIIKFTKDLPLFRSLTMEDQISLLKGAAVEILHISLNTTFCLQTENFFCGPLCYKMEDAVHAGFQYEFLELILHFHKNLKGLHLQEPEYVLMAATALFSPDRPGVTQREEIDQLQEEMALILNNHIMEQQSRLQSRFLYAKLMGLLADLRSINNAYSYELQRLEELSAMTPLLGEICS

T5 sequence (O35627 whole entry I252L): as the sequence (O35627 whole entry S251L) above, with L251S, I252L counted along it
T4 sequence (O35627 whole entry F171A): as the sequence (O35627 whole entry S251L) above, with F171A, L251S counted along it
T3 sequence (O35627 whole entry T350M, the tested form may be a part): as the sequence (O35627 whole entry S251L) above, with L251S, T350M counted along it
T1 sequence (O35627 whole entry H213A, the tested form may be a part): as the sequence (O35627 whole entry S251L) above, with H213A, L251S counted along it
Nuclear receptor subfamily 1 group I member 3 (Mus musculus, UniProt O35627, Y336A), sequence (O35627 whole entry Y336A, the tested form may be a part): as the sequence (O35627 whole entry S251L) above, with L251S, Y336A counted along it
Nuclear receptor subfamily 1 group I member 3 (Mus musculus, UniProt O35627, L212A), sequence (O35627 whole entry L212A): as the sequence (O35627 whole entry S251L) above, with L212A, L251S counted along it
Nuclear receptor subfamily 1 group I member 3 (Mus musculus, UniProt O35627, T350A), sequence (O35627 whole entry T350A): as the sequence (O35627 whole entry S251L) above, with L251S, T350A counted along it
Nuclear receptor subfamily 1 group I member 3 (Mus musculus, UniProt O35627, N175A), sequence (O35627 whole entry N175A): as the sequence (O35627 whole entry S251L) above, with N175A, L251S counted along it

Activity [1]: >= 50%
Compound: COc1ccc(C(=O)CCCc2ccccc2)cc1

Compound: C[C@]12CC[C@@H](O)C[C@@H]1CC[C@@H]1[C@@H]2CC[C@]2(C)C=CC[C@@H]12 [ANDROSTENOL]
inhibition at 10 µM [2]: > 60%

inhibition at 2 µM [3]: ≥ 50%
Activity [4]: > 100%
Activity [5]: > 100%
activity at 2 µM [6]: < 50%
Activity [7]: >= 50%
Activity [8]: 50%
Compound: Clc1ccccc1C(c1ccccc1)(c1ccccc1)n1ccnc1 [CLOTRIMAZOLE]

Compound: Clc1cnc(Oc2ccc(Oc3ncc(Cl)cc3Cl)cc2)c(Cl)c1
Activity [9]: < 50%
inhibition at 1 µM [10]: ≥ 50%
activity at 1 µM [11]: < 50%
activity at 1 µM [12]: < 50%
Activity [13]: 50%
Activity [14]: < 50%
inhibition at 1 µM [15]: ≥ 50%
activity at 1 µM [16]: < 50%
Activity [17]: >= 50%
activity at 1 µM [18]: < 50%
